# Compound activity (PubChem)
# Most compounds without a hit are left out; they make up all but 3.4% or so of the library.
# TAAR1 antagonist: human TAAR1 antagonism. Q96RJ0. CHO RD-HGA16 TAAR1, Fluo-8 calcium fluorescence, antagonist. inhibition, % at 3 µM. AID 624466. hit rate 1.5% among 360,000;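 active means inhibition above a per-plate cutoff, the mean inhibition of test compounds on that plate plus 3 SD, cut at about 49% in these data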
# Target sequence (Q96RJ0 whole entry, looked up): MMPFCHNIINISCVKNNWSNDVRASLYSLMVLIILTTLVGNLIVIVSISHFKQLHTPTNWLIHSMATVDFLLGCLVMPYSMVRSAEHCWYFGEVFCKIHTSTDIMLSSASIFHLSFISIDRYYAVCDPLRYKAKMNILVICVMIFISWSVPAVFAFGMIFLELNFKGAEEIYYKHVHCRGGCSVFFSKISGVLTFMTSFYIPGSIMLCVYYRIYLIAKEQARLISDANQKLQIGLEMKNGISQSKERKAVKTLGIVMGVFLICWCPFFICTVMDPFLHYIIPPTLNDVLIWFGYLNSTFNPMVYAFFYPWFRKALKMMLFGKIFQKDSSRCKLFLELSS
#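 System: CHO RD-HGA16 cells bearing hTAAR1. Reagent: EC80 β-phenethylamine stimulus. Schedule: seeding 17-24 h prior, 75-min 37 °C, 30-min RT dye loading. Signal: Fluo-8 intracellular calcium dye fluorescence, real-time kinetic reads. Read-out: % inhibition from peak post-agonist over basal fluorescence ratio. Benchmarks: vehicle wells and EC80 agonist wells. Replicates: n of 1.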
# M1 PAM: positive allosteric modulators of human M1 muscarinic receptor; CHO-K1 hM1, Fluo-8 calcium fluorescence, ACh EC20; 0% = ACh EC20, 100% = maximal ACh; activation, % at 3 µM; hit rate 0.088% among 360,000; in the data active means activation above about 19%, passing the limit was not always enough
# TAAR1 ag: human TAAR1 agonism. Q96RJ0. CHO RD-HGA16 TAAR1, Fluo-8 calcium fluorescence; vehicle wells 0%, saturating PEA agonist 100%. activation, % at 3 µM. hit rate 0.99% among 360,000;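 active means activation above the mean activation of all test compounds in the run plus 3 SD, cut at about 38% in these data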
#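 Repeats: no replicates (n 1) | Material: CHO-derived RD-HGA16 cells with stable Gα16 and human TAAR1 | Technique: Kinetic Fluo-8 calcium fluorescence | Schedule: 17-24 h seeding, 75 min 37 °C dye, 30 min RT | Evaluation: % activation from peak over basal fluorescence ratio, DMSO-to-PEA scaled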
# CHRM1 antagonist: blocks human M1 muscarinic receptor; P11229; CHO-K1 hM1, Fluo-8 calcium fluorescence, ACh EC80 antagonist; hit rate 1.3% among 360,000; inhibition, % at 3 µM;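 active means percent inhibition above its own plate's cutoff, namely the mean of that plate's compound wells plus 3 SD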;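 further: peak over basal fluorescence ratio during 140 s after agonist addition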
# M1 ag: activates human CHRM1 receptor; hit rate 0.33% among 360,000; AID 588814; activation, % at 3 µM; P11229; CHO-K1 hM1, Fluo-8 calcium fluorescence, agonist mode; 0% DMSO, 100% acetylcholine EC100;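 active means activation above the run's mean compound activation plus 3 SD, cut at about 16% in these data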;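 further: peak over basal fluorescence ratio within a 140 s kinetic read after compound addition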
# TAAR1 ag conf: human TAAR1 agonism, confirmed; shares compounds with TAAR1 ag; CHO RD-HGA16 TAAR1, Fluo-8 calcium fluorescence; scaled: DMSO 0%, maximal phenethylamine 100%; hit rate 82% among 2,400; activation, % at 3 µM;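 active means activation above a cutoff set at the run's mean compound activation plus 3 SD, cut at about 39% in these data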
# Ga16 ag counter: nonselective agonism, TAAR1 counter-screen; shares compounds with TAAR1 ag; activation, % at 3 µM; CHO-Ga16 parental, Fluo-8 calcium fluorescence; normalized to maximal ATP response, DMSO zero; hit rate 50% among 2,400;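 active means activation above the run cutoff, the mean activation over all tested wells plus 3 SD, cut at about 12% in these data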
# TAAR1 desens: counter-screen for human TAAR1 agonists: agonists that desensitize TAAR1; hit rate 46% among 2,400; shares compounds with TAAR1 ag; CHO RD-HGA16 hTAAR1, Fluo-8 calcium, beta-PEA response inhibition; inhibition, % at 3 µM;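 active means inhibition above the run cutoff, the mean inhibition of all test compounds plus 3 SD, cut at about 49% in these data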;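 further: beta-PEA stimulus applied at its EC80; loss of beta-PEA calcium signal after compound pretreatment read as receptor desensitization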
# Ga16 nonsel ant: nonselective Ga16 antagonism, counter-screen; shares compounds with TAAR1 ag; CHO-Ga16 ATP-induced calcium, Fluo-8 fluorescence; hit rate 39% among 2,400; inhibition, % at 3 µM;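 active means inhibition above the plate's mean compound inhibition plus 3 SD, computed per plate, cut at about 22% in these data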
# Numbers stand for hits; i = inactive; nt = no result given.
SMILES,TAAR1 antagonist,M1 PAM,TAAR1 ag,CHRM1 antagonist,M1 ag,TAAR1 ag conf,Ga16 ag counter,TAAR1 desens,Ga16 nonsel ant
O=[N+]([O-])c1cccc(-c2c(-c3ccccc3)ncc3cc(F)ccc23)c1,i,i,i,i,i,nt,nt,nt,nt
O=C1NC(c2ccccc2)c2c(-c3ccccc3)n[nH]c21 (stereo unspecified),i,nt,i,nt,nt,nt,nt,nt,nt
CC(C)C[C@@H]1COc2cc(F)ccc2S(=O)(=O)N1,i,nt,i,nt,nt,nt,nt,nt,nt
O=C(O)c1ccccc1-c1ccc(C=c2sc3nc4cc(Br)cnc4n3c2=O)o1,i,i,i,i,i,nt,nt,nt,nt
COc1ccc(C(CCNC(C)c2ccccc2)c2ccc(F)cc2)cc1 (stereo unspecified),i,i,51,i,i,66,35,i,34
O=C(COC(=O)COc1ccccc1)Nc1cccc([N+](=O)[O-])c1,i,i,i,i,i,nt,nt,nt,nt
Cc1ccccc1OCCC(=O)Nc1cc(S(=O)(=O)N2CCCCC2)ccc1N1CCN(C)CC1,49,i,90,i,34,105,73,78,59
CN1CCNC(=O)C1CC(=O)NCCc1ccccc1F (stereo unspecified),i,i,74,i,i,89,i,59,i
COC(=O)C1=C(C)N(C)C(=NCC2CC2)NC1c1ccc(Cl)cc1 (stereo unspecified),i,nt,i,nt,nt,nt,nt,nt,nt
O=NN1CCN(c2ccncc2S(=O)(=O)N2CCCCC2)CC1,i,i,i,i,i,nt,nt,nt,nt
O=C(CN1CCc2ccccc2C1)c1cccs1,i,i,75,i,i,86,i,i,i
O=C(Cn1cnc2cc([N+](=O)[O-])ccc2c1=O)NCc1ccc(Cl)cc1,i,i,i,i,i,nt,nt,nt,nt
CC1(C)CCC(=O)N2CC[C@H]3C[C@H](OC(=O)Nc4ccccc4)C[C@@H]1[C@H]32,i,i,58.3,i,i,52.0,i,i,i
COc1ccc(N=C2Sc3ccccc3[C@@H]3C[C@H]4[C@H](CON4C)CN23)c(OC)c1,i,nt,i,nt,nt,nt,nt,nt,nt
CN1CCN(C(c2ccc(Cl)cc2)c2cc(Cl)c3cccnc3c2O)CC1 (stereo unspecified),i,i,69,i,i,118,67,49,i
CCN1CCN(c2ncc(C(=O)Nc3c(F)cc(F)cc3Br)c3ccccc23)CC1,i,i,i,i,i,nt,nt,nt,nt
O=C1Nc2ccc(Br)cc2/C1=C/C(=O)c1ccc2c(c1)OCO2,i,i,i,i,i,nt,nt,nt,nt
O=C(Nc1ccc2c(c1)OCCO2)c1cccc(Cl)c1Cl,i,i,i,i,i,nt,nt,nt,nt
CC1C(=O)N2CCCc3cc(NC(=O)c4ccccc4F)cc1c32 (stereo unspecified),i,i,i,i,i,nt,nt,nt,nt
Cn1c(N/N=C\c2cccc(O)c2)cc(=O)n(C)c1=O,i,i,51.9,i,i,76.6,i,i,i
COc1ccc(NC(=O)N2CCN(c3cccc(C(F)(F)F)c3)CC2)cc1,94,i,89,i,i,i,i,i,24
Cc1onc(-c2ccccc2)c1C(=O)NNC(=S)NC(=O)c1ccc2c(c1)OCO2,i,i,89,i,52,95,81,52,38
CCC(CC)NC(=O)CON=C1c2ccccc2-c2ccccc21,i,i,43.2,i,i,i,i,i,i
O=S1(=O)c2cc(Cl)ccc2N2CCC[C@@H]2CN1Cc1ccc(Cl)c(Cl)c1,i,nt,i,nt,nt,nt,nt,nt,nt
CC1=C(C)CC(C(=O)NCCc2ccccc2)C(C(=O)O)C1 (stereo unspecified),91,i,81,i,i,105,i,84,i
SMILES,TAAR1 antagonist,M1 PAM,TAAR1 ag,CHRM1 antagonist,M1 ag,TAAR1 ag conf,Ga16 ag counter,TAAR1 desens,Ga16 nonsel ant
Cn1c(=O)c(NC2CCCCC2)c2c3c(cccc31)C(=O)c1ccccc1-2,66.5,i,87.2,i,i,120.0,124.3,77.9,82.6
O=S1(=O)N[C@@H](Cc2ccccc2)COc2cc(N3CCOCC3)ccc21,i,nt,i,nt,nt,nt,nt,nt,nt
N#CC1=C(N)OC2=C(CC/C2=C\c2ccccc2)C1c1ccccc1 (stereo unspecified),70.7,i,64.2,30.8,17.9,45.6,68.7,67.1,77.1
O=C(Nc1ncc(S(=O)(=O)c2ccc([N+](=O)[O-])cc2)s1)c1cccc2ccccc12,94,i,128,i,i,129,88,105,79
CCCC(=NC(C)CC)C1=C(O)CC(c2ccccc2)CC1=O (stereo unspecified),i,i,58,i,i,86,56,i,i
CN(CC(=O)NCc1ccccc1)CC(=O)Nc1ccc(Cl)c(C(F)(F)F)c1,i,i,73,i,i,82,25,60,34
c1ccc(CCNCCCOc2cccc3ccccc23)cc1,i,i,57.1,i,i,95.1,26.4,87.0,33.5
CCN(CC)C(=O)c1ncn2c1C(=O)N[C@H](C)C2,i,nt,i,nt,nt,nt,nt,nt,nt
CCCOc1ccc(OC(=O)c2ccc(Br)o2)cc1,102,i,137,i,45,115,95,85,79
Cc1ccc(S(=O)(=O)NCc2ccccc2Br)cc1,i,nt,i,nt,nt,nt,nt,nt,nt
COc1cccc(CN(C)C(=O)c2cc(COc3c(F)cccc3F)on2)c1,i,i,i,i,i,nt,nt,nt,nt
O=C(COC(=O)c1ccc(O)cc1)Nc1ccc(OC(F)F)cc1,i,i,66,i,i,49,i,i,i
COCCNc1ncnc2nc[nH]c12,i,i,i,i,i,nt,nt,nt,nt
O=c1nc(-c2ccccc2)c2cc(Br)ccc2[nH]1,i,i,i,i,i,nt,nt,nt,nt
CCOC(=O)[C@]12CCC=C1N(Cc1ccc3c(c1)OCO3)C(=O)[C@H](CC(=O)N1CCCC1)C2,i,nt,i,nt,nt,nt,nt,nt,nt
C[C@@H]1CN([C@H](C)CO)C(=O)CCCn2cc(nn2)CO[C@H]1CN(C)S(=O)(=O)c1cn(C)cn1,i,nt,i,nt,nt,nt,nt,nt,nt
Cc1cccc(NC(=O)Cn2c(=O)n(CCc3c[nH]c4ccccc34)c(=O)c3cccnc32)c1,i,nt,i,nt,nt,nt,nt,nt,nt
CCC1CCCCN1CCCNC(=O)COc1cc(=O)n(C)c2ccccc12 (stereo unspecified),i,i,i,i,i,nt,nt,nt,nt
CCN1CCN(CCNC(=O)c2ccc(/C=C3/Sc4ccccc4N(Cc4ccccc4C)C3=O)cc2)CC1,i,i,60,i,i,72,46,65,56
